Measured values published in ChEMBL document CHEMBL1145494, “Covalent dimer species of beta-defensin Defr1 display potent antimicrobial activity against multidrug-resistant bacterial pathogens” (2007).
Converted amounts (≈) assume the structure as drawn. Residues, ends and D or L forms follow the SMILES beside them.

What was measured:
Pseudomonas aeruginosa [1] = test: Antibacterial activity against meropenem and tobramycin-resistant Pseudomonas aeruginosa C3781; type: functional
Procedure, shortened: (§1)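 Bacteria grown to mid-log phase in Iso-Sensitest broth, diluted to 1 × 10^6 to 5 × 10^6 CFU/ml in 10 mM potassium phosphate, pH 7.4, with 1% (vol/vol) Iso-Sensitest broth. Peptide dilutions incubated with 100 μl of cells (1 × 10^5 to 5 × 10^5 CFU) at 37°C for 3 h. 10-fold dilutions plated and CFU counted next day. MBC = concentration giving >99.99% kill of inoculum. Triplicate on three occasions, mean taken.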

[2] = test system: Stenotrophomonas maltophilia; test: Antibacterial activity against ciprofloxacin and meropenem-resistant Stenotrophomonas maltophilia C3626
[3] = test system: Stenotrophomonas maltophilia; test: Antibacterial activity against ciprofloxacin, meropenem and tobramycin-resistant Stenotrophomonas maltophilia C1980; type: functional; procedure, shortened: as §1
Staphylococcus aureus [4] = test: Antibacterial activity against ciprofloxacin and methicillin-resistant Staphylococcus aureus J2918
[5] = test system: Stenotrophomonas maltophilia; test: Antibacterial activity against meropenem and tobramycin-resistant Stenotrophomonas maltophilia C3627; type: functional; procedure, shortened: as §1
[6] = test system: Stenotrophomonas maltophilia; test: Antibacterial activity against ciprofloxacin, meropenem and colistin-resistant Stenotrophomonas maltophilia C3625; type: functional; procedure, shortened: as §1
Pseudomonas aeruginosa [7] = test: Antibacterial activity against Pseudomonas aeruginosa PAO1; type: functional; procedure, shortened: as §1
Pseudomonas aeruginosa [8] = test: Antibacterial activity against tobramycin-resistant Pseudomonas aeruginosa C4269; type: functional; procedure, shortened: as §1
Ralstonia pickettii = test: Antibacterial activity against Ralstonia pickettii R4050/C3079; type: functional
Procedure, shortened: (§2)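 Mid-log cultures grown in Iso-Sensitest broth, diluted to 1 × 10^6 to 5 × 10^6 CFU/ml in 10 mM potassium phosphate with 1% (vol/vol) Iso-Sensitest broth, pH 7.4. Peptide at various concentrations was incubated with 1 × 10^5 to 5 × 10^5 CFU in 100 μl at 37°C for 3 h. 10-fold dilutions were plated and CFU counted next day. MBC was taken as >99.99% killing of the inoculum, as the mean of triplicates on three independent occasions.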

Candida albicans = test: Antifungal activity against Candida albicans J2922; type: functional
[9] = test system: Bordetella bronchiseptica; test: Antibacterial activity against Bordetella bronchiseptica J3083; type: functional; procedure, shortened: as §2
Pseudomonas aeruginosa [10] = test: Antibacterial activity against tobramycin-resistant Pseudomonas aeruginosa H183; type: functional; procedure, shortened: as §1
Pseudomonas aeruginosa [11] = test: Antibacterial activity against meropenem and colistin-resistant Pseudomonas aeruginosa C3425; type: functional; procedure, shortened: as §1
Burkholderia cenocepacia = test: Antibacterial activity against Burkholderia cenocepacia ATCC BAA-245; type: functional; procedure, shortened: as §2
Cupriavidus necator = test: Antibacterial activity against Ralstonia eutropha ATCC 17697; type: functional; procedure, shortened: as §2
Burkholderia cepacia = test: Antibacterial activity against Burkholderia cepacia ATCC 25416; type: functional; procedure, shortened: as §2
Acinetobacter baumannii = test: Antibacterial activity against Acinetobacter baumannii ATCC 19606; type: functional; procedure, shortened: as §2
Escherichia coli = test: Antibacterial activity against Escherichia coli ATCC 25922; type: functional; procedure, shortened: as §2
Enterococcus faecalis = test: Antibacterial activity against Enterococcus faecalis ATCC 700802; type: functional; procedure, shortened: as §2
Staphylococcus aureus [12] = test: Antibacterial activity against Staphylococcus aureus ATCC 25923; type: functional; procedure, shortened: as §2
Pseudomonas aeruginosa [13] = test: Antibacterial activity against Pseudomonas aeruginosa in presence of 100 mM NaCl; type: functional
Procedure, shortened: (§3)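 P. aeruginosa PAO1 (1 × 10^5 CFU in 100 μl) in 10 mM potassium phosphate with 1% (vol/vol) Iso-Sensitest, pH 7.4, containing NaCl (0 to 200 mM). Challenged with peptide in doubling dilutions from 0 to 150 μg/ml at 37°C for 3 h, then plated for CFU. MBC (>99.99% killing) was determined at each NaCl concentration.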

Pseudomonas aeruginosa [14] = test: Antibacterial activity against Pseudomonas aeruginosa in presence of 150 mM NaCl; type: functional; procedure, shortened: as §3
Pseudomonas aeruginosa [15] = test: Antibacterial activity against Pseudomonas aeruginosa in presence of 50 mM NaCl; type: functional; procedure, shortened: as §3
Pseudomonas aeruginosa [16] = test: Antibacterial activity against Pseudomonas aeruginosa in presence of 200 mM NaCl; type: functional; procedure, shortened: as §3

Compound | MBC (Pseudomonas aeruginosa [1]) | MBC [2] | MBC [3] | MBC (Staphylococcus aureus [4]) | MBC [5] | MBC [6] | MBC (Pseudomonas aeruginosa [7]) | MBC (Pseudomonas aeruginosa [8]) | MBC (Ralstonia pickettii) | MBC (Candida albicans) | MBC [9] | MBC (Pseudomonas aeruginosa [10]) | MBC (Pseudomonas aeruginosa [11]) | MBC (Burkholderia cenocepacia) | MBC (Cupriavidus necator) | MBC (Burkholderia cepacia) | MBC (Acinetobacter baumannii) | MBC (Escherichia coli) | MBC (Enterococcus faecalis) | MBC (Staphylococcus aureus [12]) | also measured
CC[C@H](C)[C@H](NC(=O)CNC(=O)CNC(=O)[C@H](CC(N)=O)NC(=O)[C@H](CCCNC(=N)N)NC(=O)[C@@H](NC(=O)[C@H](Cc1ccc(O)cc1)NC(=O)[C@@H](NC(=O)[C@@H](NC(=O)[C@@H]1CCCN1C(=O)[C@@H](N)CC(=O)O)C(C)C)[C@@H](C)O)[C@@H](C)CC)C(=O)N[C@@H](CS)C(=O)N[C@@H](CCC(N)=O)C(=O)N[C@@H](Cc1ccc(O)cc1)C(=O)N[C@@H](CCCNC(=N)N)C(=O)N[C@@H](CS)C(=O)N[C@H](C(=O)NCC(=O)N[C@@H](CC(C)C)C(=O)N[C@@H](CCCNC(=N)N)C(=O)N[C@@H](Cc1cnc[nH]1)C(=O)N[C@@H](CCCCN)C(=O)N[C@H](C(=O)NCC(=O)N[C@H](C(=O)N[C@@H](CS)C(=O)NCC(=O)N[C@@H](CO)C(=O)N1CCC[C@H]1C(=O)N[C@@H](Cc1ccccc1)C(=O)N[C@@H](CCCCN)C(=O)N[C@@H](CS)C(=O)N[C@@H](CS)C(=O)N[C@@H](CCCCN)C(=O)O)[C@@H](C)O)[C@@H](C)CC)[C@@H](C)CC (H-DPVTYIRNGGICQYRCIGLRHKIGTCGSPFKCCK-OH) | 6 µg/mL (≈ 1.58 µM) | 3 µg/mL (≈ 0.792 µM) | 12.5 µg/mL (≈ 3.3 µM) | 6 µg/mL (≈ 1.58 µM) | 6 µg/mL (≈ 1.58 µM) | 6 µg/mL (≈ 1.58 µM) | 6 µg/mL (≈ 1.58 µM) | 6 µg/mL (≈ 1.58 µM) | 3 µg/mL (≈ 0.792 µM) | 3 µg/mL (≈ 0.792 µM) | 6 µg/mL (≈ 1.58 µM) | 6 µg/mL (≈ 1.58 µM) | 6 µg/mL (≈ 1.58 µM) | > 100 µg/mL | 3 µg/mL (≈ 0.792 µM) | > 100 µg/mL | 3 µg/mL (≈ 0.792 µM) | 8 µg/mL (≈ 2.11 µM) | 6 µg/mL (≈ 1.58 µM) | 10 µg/mL (≈ 2.64 µM) | 
H-DPVTYIRNGGIAQYRAIGLRHKIGTAGSPFKCAK-OH |  |  |  |  |  |  |  |  |  |  |  |  |  |  |  |  |  |  |  |  | MBC (Pseudomonas aeruginosa [13]): 25 µg/mL; MBC (Pseudomonas aeruginosa [14]): 50 µg/mL; MBC (Pseudomonas aeruginosa [15]): 25 µg/mL; MBC (Pseudomonas aeruginosa [16]): 50 µg/mL
POLYMYXIN B | 0.5 µg/mL |  | 32 µg/mL |  | 64 µg/mL | 32 µg/mL | 0.5 µg/mL | 1 µg/mL | > 512 µg/mL | > 512 µg/mL | 0.12 µg/mL | 1 µg/mL | 1 µg/mL | > 512 µg/mL | 128 µg/mL | > 512 µg/mL | 1 µg/mL | 0.25 µg/mL | 256 µg/mL | 256 µg/mL | 
CC[C@H](C)[C@H](NC(=O)CNC(=O)CNC(=O)[C@H](CC(N)=O)NC(=O)[C@H](CCCNC(=N)N)NC(=O)[C@@H](NC(=O)[C@H](CS)NC(=O)[C@@H](NC(=O)[C@@H](NC(=O)[C@@H]1CCCN1C(=O)[C@@H](N)CC(=O)O)C(C)C)[C@@H](C)O)[C@@H](C)CC)C(=O)N[C@@H](CS)C(=O)N[C@@H](CCC(N)=O)C(=O)N[C@@H](Cc1ccc(O)cc1)C(=O)N[C@@H](CCCNC(=N)N)C(=O)N[C@@H](CS)C(=O)N[C@H](C(=O)NCC(=O)N[C@@H](CC(C)C)C(=O)N[C@@H](CCCNC(=N)N)C(=O)N[C@@H](Cc1cnc[nH]1)C(=O)N[C@@H](CCCCN)C(=O)N[C@H](C(=O)NCC(=O)N[C@H](C(=O)N[C@@H](CS)C(=O)NCC(=O)N[C@@H](CO)C(=O)N1CCC[C@H]1C(=O)N[C@@H](Cc1ccccc1)C(=O)N[C@@H](CCCCN)C(=O)N[C@@H](CS)C(=O)N[C@@H](CS)C(=O)N[C@@H](CCCCN)C(=O)O)[C@@H](C)O)[C@@H](C)CC)[C@@H](C)CC (H-DPVTCIRNGGICQYRCIGLRHKIGTCGSPFKCCK-OH) | 100 µg/mL (≈ 26.8 µM) | > 100 µg/mL | > 100 µg/mL | > 100 µg/mL | > 100 µg/mL | > 100 µg/mL | 50 µg/mL (≈ 13.4 µM) | > 100 µg/mL | > 100 µg/mL | 25 µg/mL (≈ 6.71 µM) | > 100 µg/mL | 100 µg/mL (≈ 26.8 µM) | 50 µg/mL (≈ 13.4 µM) | > 100 µg/mL | > 100 µg/mL | > 100 µg/mL | 12.5 µg/mL (≈ 3.35 µM) | > 100 µg/mL | 100 µg/mL (≈ 26.8 µM) | > 100 µg/mL | 
